Experimental findings from ChEMBL document CHEMBL4145497, “Discovery of 2-aminothiazolyl berberine derivatives as effectively antibacterial agents toward clinically drug-resistant Gram-negative Acinetobacter baumanii” (Eur J Med Chem, 2018) are described below.

The test system of one data set is Bacillus subtilis. Description: Antibacterial activity against Bacillus subtilis ATCC 21216 after 18 to 24 hrs by CLSI two fold serial dilution method. Format: functional.
For a further data set, the system named is Aspergillus flavus. Briefly: Antifungal activity against Aspergillus flavus ATCC 204304 by CLSI two fold serial dilution method. Format: functional.
Data set [1] deals with Candida albicans. Description: Antifungal activity against Candida albicans ATCC 76615 by CLSI two fold serial dilution method. It counts as functional.
For another data set, the system named is Pichia norvegensis. Description: Antifungal activity against Candida mycoderma ATCC 96918 by CLSI two fold serial dilution method. Format: functional.
The test system of a further data set is Candida parapsilosis. Description: Antifungal activity against Candida parapsilosis ATCC 22019 by CLSI two fold serial dilution method. It counts as functional. The note with it: Lodderomyces parapsilosis.
Data set [2] has as its system Staphylococcus aureus. Briefly: Antibacterial activity against Staphylococcus aureus ATCC 25923 after 18 to 24 hrs by CLSI two fold serial dilution method. It counts as functional.
For a further data set, the system named is Cyberlindnera jadinii. Description: Antifungal activity against Candida utilis ATCC 9950 by CLSI two fold serial dilution method. It counts as functional. The settings on record: Williopsis jadinii.
The subject of data set [3] is Pseudomonas aeruginosa. Briefly: Antibacterial activity against Pseudomonas aeruginosa ATCC 27853 after 18 to 24 hrs by CLSI two fold serial dilution method. Format: functional.
The subject of a further data set is Saccharomyces cerevisiae. Description: Antifungal activity against Saccharomyces cerevisiae ATCC 9763 by CLSI two fold serial dilution method. Format: functional.
Data set [4] can be described thus: Aqueous solubility of the compound in phosphate buffer at pH 7.4 after 3 hrs by UV detection assay. It counts as physicochemical. A digest of the protocol:
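Water solubility measured at physiological pH, with berberine as the control.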

For data set [5], the system named is Escherichia coli. Description: Antibacterial activity against Escherichia coli DH52 after 18 to 24 hrs by CLSI two fold serial dilution method. Format: functional.
The next data set relates to Micrococcus luteus. Description: Antibacterial activity against Micrococcus luteus ATCC 4698 after 18 to 24 hrs by CLSI two fold serial dilution method. It counts as functional.
Data set [6] concerns Staphylococcus aureus. Description: Antibacterial activity against methicillin-resistant Staphylococcus aureus N315 after 18 to 24 hrs by CLSI two fold serial dilution method. Format: functional.
The next data set has as its system Enterococcus faecalis. Description: Antibacterial activity against drug-resistant Enterococcus faecalis after 18 to 24 hrs by CLSI two fold serial dilution method. Format: functional.
In data set [7] the test system is Escherichia coli. Briefly: Antibacterial activity against drug-resistant Escherichia coli after 18 to 24 hrs by CLSI two fold serial dilution method. Format: functional.
For the next data set, the system named is Aspergillus fumigatus. Briefly: Antifungal activity against drug-resistant Aspergillus fumigatus by CLSI two fold serial dilution method. It counts as functional.
The subject of another data set is Acinetobacter baumannii. Briefly: Antibacterial activity against drug-resistant Acinetobacter baumannii after 18 to 24 hrs by CLSI two fold serial dilution method. Format: functional.
For a further data set, the system named is Klebsiella pneumoniae. Briefly: Antibacterial activity against drug-resistant Klebsiella pneumoniae after 18 to 24 hrs by CLSI two fold serial dilution method. It counts as functional.
For data set [8], the system named is Candida albicans. Briefly: Antifungal activity against drug-resistant Candida albicans by CLSI two fold serial dilution method. It counts as functional.
The test system of another data set is Candida tropicalis. Briefly: Antifungal activity against drug-resistant Candida tropicalis by CLSI two fold serial dilution method. It counts as functional.
The subject of data set [9] is Pseudomonas aeruginosa. Briefly: Antibacterial activity against drug-resistant Pseudomonas aeruginosa after 18 to 24 hrs by CLSI two fold serial dilution method. Format: functional.

In brackets after ≈: the same amount, converted by molar mass.

As to `CCCCCCCCCCOc1c(OC)cc(/C=N/Nc2nccs2)c2c1CN1CCc3cc4c(cc3C1C2)OCO4` (centres undefined), the MIC – broadly, the least concentration at which growth counts as inhibited – with Bacillus subtilis is 220 µM (≈ 130 µg/mL); against Aspergillus flavus, 430 µM (≈ 254 µg/mL); with Candida albicans [1] it was 220 µM (≈ 130 µg/mL); with Pichia norvegensis, 430 µM (≈ 254 µg/mL); against Candida parapsilosis, 220 µM (≈ 130 µg/mL); in the data set with Staphylococcus aureus [2], 110 µM (≈ 65 µg/mL). Further, the MIC with Cyberlindnera jadinii amounted to 220 µM (≈ 130 µg/mL); against Pseudomonas aeruginosa [3] it was 220 µM (≈ 130 µg/mL); against Saccharomyces cerevisiae, 430 µM (≈ 254 µg/mL); with Escherichia coli [5], 220 µM (≈ 130 µg/mL); against Micrococcus luteus it was 220 µM (≈ 130 µg/mL). Besides, the concentration in solution in data set [4] (solubility at 3 h) came to 61 µg/mL (≈ 0.103 mM).

`COc1cc(/C=N/Nc2nccs2)c2c(c1O)CN1CCc3cc4c(cc3C1C2)OCO4` (centres undefined): the MIC in the data set on Bacillus subtilis was found to be 140 µM (≈ 63.1 µg/mL); against Aspergillus flavus, 280 µM (≈ 126 µg/mL); with Candida albicans [1] it was 140 µM (≈ 63.1 µg/mL); with Pichia norvegensis it was 140 µM (≈ 63.1 µg/mL); against Candida parapsilosis it was 40 µM (≈ 18 µg/mL); against Staphylococcus aureus [2], 140 µM (≈ 63.1 µg/mL). Also, the MIC was determined as 280 µM (≈ 126 µg/mL) against Cyberlindnera jadinii; 140 µM (≈ 63.1 µg/mL) with Pseudomonas aeruginosa [3]; 570 µM (≈ 257 µg/mL) in the data set on Saccharomyces cerevisiae; 280 µM (≈ 126 µg/mL) in the data set with Escherichia coli [5]; 70 µM (≈ 31.5 µg/mL) in the data set with Micrococcus luteus. Also, in data set [4], the concentration in solution (solubility at 3 h) was 1660 µg/mL (≈ 3.68 mM).

In the case of `CCCCOc1c(OC)cc(/C=N/Nc2nccs2)c2c1CN1CCc3cc4c(cc3C1C2)OCO4` (centres undefined), the MIC amounted to 250 µM (≈ 127 µg/mL) in the data set on Bacillus subtilis; 510 µM (≈ 258 µg/mL) against Aspergillus flavus; 250 µM (≈ 127 µg/mL) in the data set with Candida albicans [1]; 250 µM (≈ 127 µg/mL) in the data set with Pichia norvegensis; 8 µM (≈ 4.05 µg/mL) in the data set on Candida parapsilosis; 60 µM (≈ 30.4 µg/mL) against Staphylococcus aureus [2]. The MIC with Cyberlindnera jadinii amounted to 250 µM (≈ 127 µg/mL); against Pseudomonas aeruginosa [3], 250 µM (≈ 127 µg/mL); against Saccharomyces cerevisiae, 510 µM (≈ 258 µg/mL); in the data set with Escherichia coli [5] it was 60 µM (≈ 30.4 µg/mL); against Micrococcus luteus, 250 µM (≈ 127 µg/mL). In addition, the solubility (usually the dissolved amount per volume that the medium holds) at 3 h in [4] is 7020 to 10200 µg/mL (≈ 13.9 to 20.1 mM).

Consider `CCOc1c(OC)cc(/C=N/Nc2nccs2)c2c1CN1CCc3cc4c(cc3C1C2)OCO4` (centres undefined), for which the MIC against Bacillus subtilis turned out to be 530 µM (≈ 254 µg/mL); against Aspergillus flavus, 540 µM (≈ 258 µg/mL); against Candida albicans [1], 70 µM (≈ 33.5 µg/mL); in the data set with Pichia norvegensis, 540 µM (≈ 258 µg/mL); against Candida parapsilosis, 30 µM (≈ 14.4 µg/mL); against Staphylococcus aureus [2] it was 70 µM (≈ 33.5 µg/mL). Also, the MIC in the data set on Cyberlindnera jadinii was determined as 540 µM (≈ 258 µg/mL); in the data set on Pseudomonas aeruginosa [3], 70 µM (≈ 33.5 µg/mL); in the data set with Saccharomyces cerevisiae, 1070 µM (≈ 512 µg/mL); in the data set on Escherichia coli [5], 70 µM (≈ 33.5 µg/mL); against Micrococcus luteus, 530 µM (≈ 254 µg/mL). In addition, in [4], the concentration in solution (solubility at 3 h) came to 10200 µg/mL (≈ 21.3 mM).

As for `COc1cc(/C=N/Nc2nccs2)c2c(c1OCc1ccc(Cl)cc1)CN1CCc3cc4c(cc3C1C2)OCO4` (centres undefined), the MIC in the data set with Bacillus subtilis was 450 µM (≈ 259 µg/mL); against Aspergillus flavus it was 890 µM (≈ 512 µg/mL); in the data set on Candida albicans [1] it was 450 µM (≈ 259 µg/mL); in the data set with Pichia norvegensis it was 450 µM (≈ 259 µg/mL); against Candida parapsilosis, 60 µM (≈ 34.5 µg/mL); in the data set with Staphylococcus aureus [2], 450 µM (≈ 259 µg/mL). In addition, the MIC against Cyberlindnera jadinii was 220 µM (≈ 127 µg/mL); in the data set with Pseudomonas aeruginosa [3], 220 µM (≈ 127 µg/mL); in the data set on Saccharomyces cerevisiae, 890 µM (≈ 512 µg/mL); against Escherichia coli [5] it was 110 µM (≈ 63.3 µg/mL); against Micrococcus luteus, 220 µM (≈ 127 µg/mL). For the same compound, in data set [4], the solubility at 3 h is 374 to 3190 µg/mL (≈ 0.65 to 5.55 mM).

For the compound `COc1cc(/C=N/Nc2nccs2)c2c(c1OCCO)CN1CCc3cc4c(cc3C1C2)OCO4` (centres undefined), the MIC against Bacillus subtilis was 260 µM (≈ 129 µg/mL); in the data set with Aspergillus flavus, 1040 µM (≈ 514 µg/mL); with Candida albicans [1], 260 µM (≈ 129 µg/mL); in the data set on Pichia norvegensis, 520 µM (≈ 257 µg/mL); in the data set with Candida parapsilosis, 30 µM (≈ 14.8 µg/mL); against Staphylococcus aureus [2] it was 130 µM (≈ 64.3 µg/mL). The minimum inhibitory concentration (MIC) stood at 520 µM (≈ 257 µg/mL) against Cyberlindnera jadinii; 130 µM (≈ 64.3 µg/mL) in the data set on Pseudomonas aeruginosa [3]; 520 µM (≈ 257 µg/mL) against Saccharomyces cerevisiae; 130 µM (≈ 64.3 µg/mL) in the data set with Escherichia coli [5]; 260 µM (≈ 129 µg/mL) in the data set with Micrococcus luteus. The compound also gave a solubility at 3 h in data set [4] of 7020 to 10200 µg/mL (≈ 14.2 to 20.6 mM).

Consider `COc1cc(/C=N/NC(N)=S)c2c(c1OCc1cccc(Cl)c1)CN1CCc3cc4c(cc3C1C2)OCO4` (centres undefined), for which the MIC came to 120 µM (≈ 66.1 µg/mL) with Bacillus subtilis; 120 µM (≈ 66.1 µg/mL) against Staphylococcus aureus [6]; 230 µM (≈ 127 µg/mL) against Aspergillus flavus; 230 µM (≈ 127 µg/mL) against Candida albicans [1]; 120 µM (≈ 66.1 µg/mL) against Pichia norvegensis; 230 µM (≈ 127 µg/mL) with Enterococcus faecalis. The MIC against Escherichia coli [7] turned out to be 470 µM (≈ 259 µg/mL); in the data set on Aspergillus fumigatus, 120 µM (≈ 66.1 µg/mL); in the data set on Candida parapsilosis, 120 µM (≈ 66.1 µg/mL); against Acinetobacter baumannii, 120 µM (≈ 66.1 µg/mL); in the data set on Klebsiella pneumoniae it was 120 µM (≈ 66.1 µg/mL); in the data set with Candida albicans [8] it was 470 µM (≈ 259 µg/mL). The MIC stood at 60 µM (≈ 33.1 µg/mL) with Staphylococcus aureus [2]; 470 µM (≈ 259 µg/mL) against Cyberlindnera jadinii; 230 µM (≈ 127 µg/mL) in the data set with Pseudomonas aeruginosa [3]; 230 µM (≈ 127 µg/mL) against Saccharomyces cerevisiae; 230 µM (≈ 127 µg/mL) in the data set on Escherichia coli [5]; 230 µM (≈ 127 µg/mL) in the data set on Candida tropicalis. Further, the MIC in the data set with Micrococcus luteus and against Pseudomonas aeruginosa [9] was 470 µM (≈ 259 µg/mL) in each case.

For the compound `COc1cc(/C=N/Nc2nccs2)c2c(c1OCc1ccccc1Cl)CN1CCc3cc4c(cc3C1C2)OCO4` (centres undefined), the MIC was 220 µM (≈ 127 µg/mL) against Bacillus subtilis; 890 µM (≈ 512 µg/mL) in the data set on Aspergillus flavus; 450 µM (≈ 259 µg/mL) against Candida albicans [1]; 110 µM (≈ 63.3 µg/mL) with Pichia norvegensis; 110 µM (≈ 63.3 µg/mL) against Candida parapsilosis; 110 µM (≈ 63.3 µg/mL) with Staphylococcus aureus [2]. The MIC came to 450 µM (≈ 259 µg/mL) against Cyberlindnera jadinii; 450 µM (≈ 259 µg/mL) against Pseudomonas aeruginosa [3]; 890 µM (≈ 512 µg/mL) with Saccharomyces cerevisiae; 450 µM (≈ 259 µg/mL) with Escherichia coli [5]; 890 µM (≈ 512 µg/mL) in the data set with Micrococcus luteus. Besides, in data set [4], the solubility at 3 h fell in the range of 374 to 3190 µg/mL (≈ 0.65 to 5.55 mM).
